Most compounds without a hit are left out; they make up all but 2.3% or so of the library.
DNMT1 block = DNMT1 (human) enzyme inhibition. P26358. DNMT1 molecular beacon, Hinp1I cleavage, fluorescence. inhibition (reported as % activation of signal), % at 10 µM. hit rate 0.83% among 360,000. AID 588458; in the data active = inhibition above about 50%
Rpn11 block = inhibitors of human proteasome Rpn11; human 26S proteasome, Ub4-pepOG fluorescence polarization; 20S core pre-blocked with epoxomicin; O00487; inhibition, % at 20 µM; AID 588493; hit rate 0.59% among 360,000;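 active = inhibition at 20 µM, scaled to each plate's controls, above about 33%, limit read from the data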
MT1-MMP act inh = MT1-MMP (human) activation inhibition | HT1080 RFP-PRO-GFP cells, GFP/RFP ratio fluorescence, overnight; percent of plate control window, DMSO zero | GFP/RFP ratio change, % at 20 µM | hit rate 0.061% among 360,000 | AID 651647;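 active = GFP/RFP ratio change of at least 30% with cell ATP level not reduced by more than half and red fluorescence within 50% of control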
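Material – HT1080 RFP-PRO-GFP cells · Control set – DMSO wells and RFP-L50D-GFP cells · Incubation – overnight cell settling, then overnight compound exposure, 37 °C, 5% CO2 · Compound dosing – single-point 20 µM compound, 1% DMSO · Read-out – GFP/RFP fluorescence ratio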
SKN-1 block = blocks SKN-1 activity in C. elegans. AID 624304. C. elegans VP596 Pgst-4::GFP/RFP ratio, acrylamide-induced, 24 h. hit rate 0.49% among 360,000. inhibition, % at 21.8 µM;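 active = interference check ratio from 0.5 to 1.5 plus GFP to RFP signal ratio inhibition reaching or exceeding a fixed threshold, cut at about 30% in these data, passing the limit was not always enough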
CSN deneddyl inh = blocks human CSN-mediated cullin deneddylation. Q92905. Purified CSN, SCF-Nedd8-OG deneddylation, fluorescence polarization. inhibition, % at 12.5 µM. hit rate 0.38% among 360,000. AID 651999;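 active = pattern-corrected inhibition above about 35%, with an unprinted fluorescence ratio check between 0.5 and 1.5, limit read from the data, passing the limit was not always enough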;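 also: 0% = enzyme with substrate and 100% = substrate without enzyme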
Target sequence (Q92905 whole entry, looked up, one chain of several): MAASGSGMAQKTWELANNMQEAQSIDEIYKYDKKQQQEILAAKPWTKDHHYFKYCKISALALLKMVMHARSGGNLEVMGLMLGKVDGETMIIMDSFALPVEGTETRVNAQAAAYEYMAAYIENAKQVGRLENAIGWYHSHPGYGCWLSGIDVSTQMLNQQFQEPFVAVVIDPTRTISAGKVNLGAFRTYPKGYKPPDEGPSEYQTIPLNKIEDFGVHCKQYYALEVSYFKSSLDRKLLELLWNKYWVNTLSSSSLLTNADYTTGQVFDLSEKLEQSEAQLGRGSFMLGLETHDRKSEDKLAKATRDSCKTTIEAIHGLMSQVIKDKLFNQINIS
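Material: human Csn5 produced in HEK293T cells; Input: enzyme 0.24 nM; Reagent: SCFSkp2-Nedd8OG substrate at 10 nM final; Dosing: 12.5 µM compound; Incubation: 90 min reaction at room temperature; Detection: fluorescence polarization of the substrate; Evaluation: % inhibition of substrate cleavage by Csn5; Control set: substrate-only high control, full reaction low control.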
SUMO1-SIM PPI = SUMO1-SIM interaction modulation; P63165; SUMO1 binding to a labelled peptide, TR-FRET, 1 h; inhibition, % at 20 µM; hit rate 0.33% among 360,000; in the data active = inhibition above about 37%
Target sequence (P63165 whole entry, looked up): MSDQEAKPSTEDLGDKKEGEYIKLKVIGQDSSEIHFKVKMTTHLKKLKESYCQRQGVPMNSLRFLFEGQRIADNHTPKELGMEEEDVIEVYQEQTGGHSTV
Rpn11 confirm = Rpn11 inhibition confirmation, single concentration. shares compounds with Rpn11 block. purified human 26S proteasome, Ub4-pepOG fluorescence polarization; proteasome pretreated with epoxomicin. inhibition, % at 20 µM. hit rate 29% among 1,900
MMP-2 inh = blocks human MMP-2, flagging nonselective RPN11 hits; shares compounds with Rpn11 block; hit rate 4% among 1,900; recombinant MMP-2, FRET peptide cleavage fluorescence; inhibition, % at 20 µM;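 also: human MMP-2 activated beforehand with APMA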
Thrombin inh = blocks bovine thrombin, flagging nonselective RPN11 hits | shares compounds with Rpn11 block | hit rate 13% among 1,900 | inhibition, % at 20 µM | bovine thrombin cleavage of Ub4-pepOG, fluorescence polarization;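 active = mean inhibition at least 40% at 20 µM, or signal 3 deviations below plate average, so some actives read negative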;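 also: plate controls were thrombin with DMSO for no effect and buffer wells lacking thrombin for full effect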
Starred values were filed as active, the others as inactive; · = not tested or not shown; + = active, no number. Rule as the data show it, unless noted: active = inhibition above about 40%; inactive = the rest.

SMILES | DNMT1 block | Rpn11 block | MT1-MMP act inh | SKN-1 block | CSN deneddyl inh | SUMO1-SIM PPI | Rpn11 confirm | MMP-2 inh | Thrombin inh
CNc1nc(NCc2ccc(N(C)C)cc2)c2sccc2n1 | 1 | -3 | -1 | 5 | 12 | 15 | · | · | ·
NC(=O)CC(NC(=O)Cc1cccc2ccccc12)c1ccc(NC2CCN(Cc3ccccc3)CC2)c([N+](=O)[O-])c1 (stereo not drawn) | 4 | 42* | 2 | 13 | 19 | -12 | 24 | -38 | 11
COc1ccc(C2CC(c3ccccc3)=NN2c2ccc(N)cc2)cc1 (stereo not drawn) | -19 | 48* | 9 | 8 | -5 | -9 | 37 | 36 | 16
CC(C)=CCC/C(C)=C/CNC(=O)C[C@H]1C[C@H](C(=O)N2CCOCC2)[C@@]2(CCC3CCCC3)c3[nH]c4cc(-c5ccco5)ccc4c3CCN2C1=O | -3 | 45* | -11 | 27 | 17 | 8 | 2 | 16 | 9
Cc1ccc(C(O)c2ncc(-c3ccccc3Cl)[nH]2)cc1F (stereo not drawn) | 8 | -4 | 0 | 18 | 12 | 2 | · | · | ·
Cc1cc(-c2cc(C(=O)O)c3ccccc3n2)c(C)s1 | 2 | 36* | 9 | 13 | -3 | 10 | 3 | -13 | 0
Cc1cccc(NC(=S)N(CCCN2CCOCC2)C(C)c2cc3ccccc3o2)c1 (stereo not drawn) | 0 | 10 | -2 | 2 | 5 | 1 | · | · | ·
Cc1cc(C(=O)c2cccs2)c(N)s1 | -19 | 53* | -4 | 0 | 24 | -2 | 50* | -26 | 39
Cc1ccc(/C=N/NC(=O)c2ccc(NC(=O)c3ccc(Cl)cc3)cc2)o1 | 27 | 3 | 1 | 3 | 1 | 4 | · | · | ·
CCN(CC)CCCNC(=O)c1nn(-c2ccc(OC)cc2OC)c(=O)c2ccccc12 | 3 | 48* | -1 | 19 | 2 | -2 | 11 | 4 | 15
Cc1nn(-c2ccccc2)nc1C(=O)Nc1cccc(C(=O)NC2CC2)c1 | -4 | 17 | -4 | -1 | 4 | -3 | · | · | ·
CCC(c1nnnn1-c1ccc2c(c1)OCCO2)N1CCN(c2cccc(C)c2C)CC1 (stereo not drawn) | · | · | -3 | -1 | -1 | 1 | · | · | ·
Cc1ccc(NC(=O)c2ccc(-c3cc(Cl)ccc3Cl)o2)c(C)c1 | 1 | 7 | -3 | -7 | -7 | 10 | · | · | ·
COc1ccc(NC(=O)C2(C)Cc3c(-c4cccc(C(N)=O)c4)ccnc3O2)cc1 (stereo not drawn) | -5 | -4 | 13 | 18 | -6 | -2 | · | · | ·
CCOC(=O)[C@]12CCCC=C1N(CCC1=CCCCC1)C(=O)[C@H](CC(=O)NCc1ccc(OC)c(OC)c1)C2 | · | · | 2 | -12 | 2 | -1 | · | · | ·
C=CCn1c(=NC(=O)c2sc3ccccc3c2Cl)sc2cc(S(N)(=O)=O)ccc21 | 33 | 49* | 11 | 4 | 20 | -2 | 49* | -19 | 0
COc1cc(/C=C2/C(=N)N3C(=NC2=O)SN=C3S(=O)(=O)C(C)C)ccc1OC(=O)c1ccco1 | 6 | 47* | -25 | -4 | 19 | -10 | 25 | -15 | 13
Cc1nc2c(OCc3ccc(Cl)cc3)cccn2c1N(C)C(=O)CCC1CCCC1 | -10 | 15 | 4 | 3 | 1 | 3 | · | · | ·
COC(=O)c1ccc2nc(-c3ccc(OC)c(OC)c3)c(Cc3cccc(F)c3)n2c1 | · | · | 5 | 4 | 2 | 7 | · | · | ·
COc1cccc(-c2csc3nnc(SCC(=O)c4ccc(NC(C)=O)cc4)n23)c1 | 0 | 40* | 1 | 17 | 17 | 43* | 22 | 7 | 9
O=[N+]([O-])c1ccc(Sc2cccc3cccnc23)c([N+](=O)[O-])c1 | -15 | 71* | 7 | 17 | -2 | -22 | 57* | -11 | 0
N#Cc1cccc(NC(=O)CSc2sc3c(O)cc(=O)[nH]c3c2C#N)c1 | 46 | 55* | -4 | 4 | 11 | 24 | -4 | -22 | -17
Nc1ccc(Sc2ccccc2)nc1 | 2 | -11 | 5 | -7 | -2 | 7 | · | · | ·
OC(c1cc(F)cc(Cl)c1)c1ncc(-c2ccc3ccccc3c2)[nH]1 (stereo not drawn) | -1 | -1 | 0 | 11 | 2 | -15 | · | · | ·
CCCCC[C@H](C)N1C[C@@H](COCc2ccccc2)Oc2cc(N3CCC[C@@H]3COC)ccc2S1(=O)=O | · | · | -2 | -5 | 1 | -3 | · | · | ·
SMILES | DNMT1 block | Rpn11 block | MT1-MMP act inh | SKN-1 block | CSN deneddyl inh | SUMO1-SIM PPI | Rpn11 confirm | MMP-2 inh | Thrombin inh
NC(=O)COc1ccc(/C=N\NC(=O)c2ccc(-c3ccccc3)cc2)cc1 | 41 | 125* | -1 | 4 | 27 | 1 | 3 | -10 | -2
NC(=O)CC(NC(=O)c1ccc(Br)cc1)c1ccc(NC2CCCCCC2)c([N+](=O)[O-])c1 (stereo not drawn) | 48 | 43* | 12 | -3 | 14 | -11 | 40* | -11 | 8
CC1=CC(Cc2ccccc2)N(C)C(C(N)=O)C1 (stereo not drawn) | -3 | 5 | 7 | 8 | 1 | 1 | · | · | ·
COc1ccc(CCC(=O)NC(C)C)cc1 | 0 | -4 | 1 | 3 | 1 | 0 | · | · | ·
N#Cc1cc(C#N)c(SCC(=O)N2CC(=O)Nc3ccccc32)nc1N | -4 | 43* | -13 | 5 | 10 | -14 | 28 | -57 | 23
C=CCn1c(C#N)c(N)sc1=N | -9 | 45* | -6 | -10 | 3 | -1 | 5 | -33 | -14
COc1ccc(S(=O)(=O)N2CCCC(C(=O)NCc3ccncc3)C2)cc1 (stereo not drawn) | -6 | + | 1 | 28 | 5 | 2 | -12 | 10 | -19
CC(C)[C@H](NC(=O)OC(C)(C)C)c1cc(C(=O)N2CCOCC2)c(N)s1 | · | · | 3 | -11 | -2 | 0 | · | · | ·
CCOc1ccc2c(c1)/C(=C(\C(Cl)=C(Cl)Cl)[N+](=O)[O-])N2 | -15 | -5 | -13 | -4 | 0 | 3 | · | · | ·
S=c1[nH]nc(-c2cc(-c3ccccc3)n[nH]2)n1/N=C/c1cccc(Cl)c1 | 5 | 177* | 10 | -8 | 70 | 88* | 157* | 19 | 81*
COc1ccc(CNCc2cn(-c3cccc(F)c3)nc2-c2ccc(C)o2)cc1 | -3 | 43* | -4 | 7 | 12 | -5 | 4 | -9 | -16
CCOc1ccc(-c2nnc(-c3cccs3)o2)cc1OCC | 3 | 1 | 2 | 15 | -4 | 6 | · | · | ·
CSc1ccccc1NC(=O)C1(C)CCN1C(=O)Cc1ccccc1Cl (stereo not drawn) | 1 | 0 | 2 | -3 | 3 | 2 | · | · | ·

From PubChem BioAssay
